The source of these data is publication PMC5010146 (European journal of medicinal chemistry, 2016).

Assay [1] addresses T1, human 15-lipoxygenase-1 (15-LOX-1) (Homo sapiens, UniProt P16050).
T1 sequence (P16050 1-662): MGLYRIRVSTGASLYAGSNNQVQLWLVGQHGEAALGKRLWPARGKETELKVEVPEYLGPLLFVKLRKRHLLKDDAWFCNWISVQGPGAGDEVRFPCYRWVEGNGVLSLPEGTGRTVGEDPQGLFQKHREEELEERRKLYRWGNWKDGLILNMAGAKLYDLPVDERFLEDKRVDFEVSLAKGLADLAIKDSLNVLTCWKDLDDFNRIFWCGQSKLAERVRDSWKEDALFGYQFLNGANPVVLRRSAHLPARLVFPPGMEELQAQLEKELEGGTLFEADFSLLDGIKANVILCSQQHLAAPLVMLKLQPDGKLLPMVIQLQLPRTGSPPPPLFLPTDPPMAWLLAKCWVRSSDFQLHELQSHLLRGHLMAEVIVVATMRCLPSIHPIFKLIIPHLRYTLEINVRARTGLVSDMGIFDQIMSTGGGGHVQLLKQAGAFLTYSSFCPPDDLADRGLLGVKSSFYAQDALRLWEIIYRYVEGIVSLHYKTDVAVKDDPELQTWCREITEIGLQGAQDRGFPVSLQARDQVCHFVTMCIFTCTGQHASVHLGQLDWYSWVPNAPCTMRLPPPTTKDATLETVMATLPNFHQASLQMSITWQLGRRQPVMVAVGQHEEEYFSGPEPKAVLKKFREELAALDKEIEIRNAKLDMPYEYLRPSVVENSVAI
As to the kind of experiment: Michaelis-Menten enzyme kinetics analysis of 15-LOX-1 inhibition. The class given is biochemical. The following applies: Lineweaver-Burk: Km increases, Vmax constant.

Assay [2] concerns HT-22 cells. The experiment in a line: Glutamate-induced cell death, xCELLigence impedance and MTT. The class given is cell-based.
Assay [3] concerns the target T2, 15-LOX-1 (Homo sapiens, UniProt P16050).
T2 sequence (P16050 1-662): T1 sequence (P16050 1-662)
The experiment in a line: 15-LOX-1 enzyme inhibition, UV absorbance. The class given is biochemical.

Assay [4] has as its system HT-22 cells. The experiment in a line: Glutamate-induced lipid peroxidation, BODIPY staining, FACS. The class given is cell-based. To be noted: 1 μM, 16 h after initiation of glutamate challenge. The method, boiled down:
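HT-22 cells were seeded at 5x10^4 per well, left overnight, then exposed to 4 mM glutamate with or without test compound (10 µM) or 1 µM reference inhibitor for 6–7 h or 14–16 h. Staining used BODIPY 581/591 C11 (2 µM final, 1 h, 37°C). The red-to-green fluorescence shift was read by FACS at 488 nm excitation. At least three independent experiments, triplicates.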

Assay [5] deals with 15-LOX-1. The following applies: mouse, transient cerebral ischemia; cited from earlier work.

In the case of `CCCCNC(=O)c1cc(-c2ccccc2)sc1N` [Compound A9, 2-amino-N-butyl-5-phenylthiophene-3-carboxamide], the “mechanism of 15-LOX-1 inhibition” value in assay [1] is recorded as “competitive inhibition”. For the same compound, the “time of addition after glutamate challenge at which cells were still protected” value with HT-22 cells [2] (post-treatment 5 and 10 μM, added 2-8 h after glutamate) is on record as “up to 8 h”.

As for `CCCCNC(=O)c1cc(-c2ccc(Br)cc2)sc1N` [Compound 3m, 2-amino-5-(4-bromophenyl)-N-butylthiophene-3-carboxamide], the “inhibitory potency in words” value against 15-LOX-1 [3] was “inactive”.

With `CCCCNC(=O)c1cc(Cc2ccccc2)sc1N` [Compound 3n, 2-amino-5-benzyl-N-butylthiophene-3-carboxamide], the “inhibitory potency in words” value at 15-LOX-1 [3] was “inactive”.

As to `CCCCNC(=O)c1cc(-c2ccc(Cl)cc2)sc1N` [Compound 3l, 2-amino-N-butyl-5-(4-chlorophenyl)thiophene-3-carboxamide], the “inhibitory potency in words” value against 15-LOX-1 [3] is “inactive”.

Consider `c1ccc2c(c1)SCc1c-2[nH]c2ccccc12` [PD-146176], for which the “effect on boost of lipid peroxides” value with HT-22 cells [4] is “significantly attenuated”. Also, in the assay on HT-22 cells [2] (1 μM), the “protection against glutamate toxicity compared with ThioLox” value is listed as “Comparable results”. In addition, in the assay with 15-LOX-1 [5], the “effect on infarct size” value was “significantly reduced the infarct size”.
